Reference: ChEMBL document CHEMBL2169845 (J Med Chem, 2012)
Activity calls are given as the source filed them.

Experiments:
NCI-H146 [1] = experiment: Induction of apoptosis in human NCI-H146 cells assessed as PARP cleavage at 100 nM after 24 hrs by Western blot analysis; assay type: functional, cell-based
How it was run: (§1)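 H146 cells treated for 24 hr, then lysed on ice for 20 min in RIPA buffer with PMSF and protease inhibitors. Cleared lysates normalized by protein assay and run on 4–20% SDS-PAGE, then blotted to PVDF. Probed with rabbit antibodies to PARP and caspase-3 (cleaved forms detected), GAPDH as loading control, with HRP chemiluminescence detection.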

[2] = Cytotoxicity against human NCI-H146 cells assessed as growth inhibition after 4 days by WST-8 assay; assay type: functional, cell-based; conditions: NCI-H146, 96 h
NCI-H146 [3] = experiment: Induction of apoptosis in human NCI-H146 cells xenografted in SCID mouse assessed as caspase 3 cleavage at 50 mg/kg, iv after 3 to 24 hrs by Western blot analysis; assay type: functional, organism-based; parameters: dose 50 mg/kg
How it was run: (§2)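 SCID mice bearing H146 xenografts (100–200 mm3) received one i.v. dose, with a vehicle control group. Tumors harvested at 3, 6 and 24 h. PARP cleavage and caspase-3 cleavage assessed by Western blot.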

NCI-H146 [4] = experiment: Induction of apoptosis in human NCI-H146 cells xenografted in SCID mouse assessed as PARP cleavage at 50 mg/kg, iv after 3 to 6 hrs by Western blot analysis; assay type: functional, organism-based; parameters: dose 50 mg/kg; how it was run: as §2
[5] = target: T1, Apoptosis regulator Bcl-2 (Homo sapiens, UniProt P10415)
[6] = target: T1, Apoptosis regulator Bcl-2; experiment: Inhibition of N-terminal 6xHis-tagged human Bcl-2 expressed in Escherichia coli BL21 (DE3) after 2 hrs by fluorescence polarization assay
NCI-H1417 = experiment: Cytotoxicity against human H1417 cells assessed as growth inhibition after 4 days by WST-8 assay; assay type: functional, cell-based; conditions: NCI-H1417, 96 h
NCI-H146 [7] = experiment: Antitumor activity against human NCI-H146 cells xenografted in SCID mouse assessed as tumor regression at 50 mg/kg, iv administered 5 days per week for 2 weeks; assay type: functional, organism-based; parameters: dose 50 mg/kg
How it was run: (§3)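 SCID mice bearing H146 xenografts randomized at 40–110 mm3 tumor volume (mean 70 mm3), 8 per group. Dosed intravenously, daily, 5 days a week for 2 weeks, with a vehicle control group. Tumor size and body weight measured 3 times weekly during dosing and twice weekly afterwards. Tumor volumes reported as mean ± SEM.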

Mus musculus [8] = experiment: Toxicity in SCID mouse assessed as body weight loss at 75 mg/kg, iv administered 5 days per week for 2 weeks relative to vehicle-treated control; assay type: organism-based; parameters: dose 75 mg/kg, route intravenous; conditions: in vivo
How it was run: (§4)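 Tolerability tested in SCID mice given daily i.v. doses, 5 days a week for 2 weeks. Body weight loss tracked against a 10% threshold.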

NCI-H146 [9] = experiment: Induction of apoptosis in human NCI-H146 cells assessed as caspase 3 activation at 100 nM after 24 hrs by Western blot analysis; assay type: functional, cell-based; how it was run: as §1
Mus musculus [10] = experiment: Toxicity in SCID mouse assessed as body weight loss at 50 mg/kg, iv administered 5 days per week for 2 weeks relative to vehicle-treated control; assay type: organism-based; parameters: dose 50 mg/kg, route intravenous; conditions: in vivo; how it was run: as §4
[11] = Inhibition of c-terminally truncated N-terminal 8xHis-tagged human Bcl-xL deletion mutant expressed in Escherichia coli BL21 (DE3) after 2 hrs by fluorescence polarization assay
[12] = Toxicity in iv dosed SCID mouse administered 5 days per week for 2 weeks; assay type: organism-based; conditions: in vivo
NCI-H146 [13] = experiment: Antitumor activity against human NCI-H146 cells xenografted in SCID mouse assessed as tumor growth inhibition at 50 mg/kg, iv administered 5 days per week for 2 weeks; assay type: functional, organism-based; parameters: dose 50 mg/kg; how it was run: as §3
NCI-H146 [14] = experiment: Induction of apoptosis in human NCI-H146 cells assessed as cell viability after 24 hrs by trypan blue exclusion assay; assay type: functional, cell-based
How it was run: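 H146 cells exposed to a range of compound concentrations for 24 hr, then harvested and stained with trypan blue. Cells staining blue or looking morphologically unhealthy were scored as dead. At least 100 cells counted per sample.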

Mus musculus [15] = experiment: Toxicity in SCID mouse assessed as body weight loss at 10 mg/kg, iv administered 5 days per week for 2 weeks relative to vehicle-treated control; assay type: organism-based; parameters: dose 10 mg/kg, route intravenous; conditions: in vivo; how it was run: as §4
Mus musculus [16] = experiment: Toxicity in SCID mouse assessed as body weight loss at 25 mg/kg, iv administered 5 days per week for 2 weeks relative to vehicle-treated control; assay type: organism-based; parameters: dose 25 mg/kg, route intravenous; conditions: in vivo; how it was run: as §4
NCI-H146 [17] = experiment: Induction of apoptosis in human NCI-H146 cells assessed as cell viability at 10 nM after 24 hrs by trypan blue exclusion assay; assay type: functional; conditions: NCI-H146, 24 h, read-out: Activity
How it was run: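 H146 small-cell lung cancer cells exposed to serial compound concentrations for 24 hr, then collected and stained with trypan blue. Blue-stained or morphologically unhealthy cells were scored as dead, with at least 100 cells counted per sample.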

T1 sequence (P10415 whole entry): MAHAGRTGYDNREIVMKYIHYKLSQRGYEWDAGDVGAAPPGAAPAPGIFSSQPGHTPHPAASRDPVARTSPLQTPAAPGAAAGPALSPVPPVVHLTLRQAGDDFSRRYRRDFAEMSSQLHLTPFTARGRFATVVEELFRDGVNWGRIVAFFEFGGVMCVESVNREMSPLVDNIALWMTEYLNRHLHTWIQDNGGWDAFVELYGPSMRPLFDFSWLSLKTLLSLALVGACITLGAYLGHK

SMILES | Activity (NCI-H146 [1]) | IC50 [2] | Activity (NCI-H146 [3]) | Activity (NCI-H146 [4]) | Ki [5] | IC50 [6] | IC50 (NCI-H1417) | Activity (NCI-H146 [7]) | Activity (Mus musculus [8]) | Activity (NCI-H146 [9]) | Activity (Mus musculus [10]) | IC50 [11] | MTD at 2 weeks [12] | TGI (NCI-H146 [13]) | Activity (NCI-H146 [14]) | Activity (Mus musculus [15]) | Activity (Mus musculus [16]) | viability at 0.01 µM (NCI-H146 [17])
Cc1c(C(=O)O)c(-c2cccc(N3CCN(c4ccc(NS(=O)(=O)c5ccc(N[C@H](CCN6CCC(O)CC6)CSc6ccccc6)c(S(=O)(=O)C(F)(F)F)c5)cc4)CC3)c2)c(-c2ccc(Cl)cc2)n1C | Active | 108 nM | Active | Active | 2.4 nM | 10.2 nM | 125 nM | inactive | > 10% | Active | < 10% | 7 nM | 50 mg/kg | Active | Dose-dependent effect |  |  | 
Cc1c(C(=O)O)c(-c2cccc(N3CCN(c4ccc(NS(=O)(=O)c5ccc(N[C@H](CCN6CCC(O)CC6)CSc6ccccc6)c(S(=O)(=O)C(F)(F)F)c5)cc4)CC3)c2)c(-c2ccc(Cl)cc2)n1C(C)C |  | 13 nM |  |  | 0.8 nM | 4 nM | 9 nM |  |  |  |  | 3.9 nM | 10 mg/kg |  | Dose-dependent effect | < 10% | > 10% | > 50%
